Screens (PubChem)
GPR7 antagonist: human neuropeptides B/W receptor 1 antagonism. GPR7-expressing cells, fluorescence antagonist assay. inhibition, % at 4.4 µM. P48145. actives 1.1% (n = 290,000); in the data active = inhibition above about 16%, passing the limit was not always enough;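 also: cells stimulated with the agonist NPW; 0% = agonist with vehicle and 100% = vehicle without agonist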
Target sequence (P48145 whole entry, looked up): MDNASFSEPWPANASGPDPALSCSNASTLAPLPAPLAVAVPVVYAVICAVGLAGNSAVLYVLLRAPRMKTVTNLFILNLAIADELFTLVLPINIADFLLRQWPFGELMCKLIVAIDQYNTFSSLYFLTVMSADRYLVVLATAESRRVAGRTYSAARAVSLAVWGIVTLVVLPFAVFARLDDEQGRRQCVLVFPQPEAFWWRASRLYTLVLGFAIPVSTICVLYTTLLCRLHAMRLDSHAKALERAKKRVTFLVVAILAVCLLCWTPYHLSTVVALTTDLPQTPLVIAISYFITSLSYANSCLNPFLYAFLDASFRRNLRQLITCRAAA
OX1R antag-1: OX1R (human) antagonism. inhibition, % at 6.6 µM. OX1R-expressing cells, FRET antagonist read-out. actives 1.8% (n = 330,000). O43613; in the data active = inhibition mostly above about 38%, no sharp cut-off; inactive = mostly below about 40%;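 also: 0% = agonist challenge alone and 100% = reference antagonist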
Target sequence (O43613 whole entry, looked up): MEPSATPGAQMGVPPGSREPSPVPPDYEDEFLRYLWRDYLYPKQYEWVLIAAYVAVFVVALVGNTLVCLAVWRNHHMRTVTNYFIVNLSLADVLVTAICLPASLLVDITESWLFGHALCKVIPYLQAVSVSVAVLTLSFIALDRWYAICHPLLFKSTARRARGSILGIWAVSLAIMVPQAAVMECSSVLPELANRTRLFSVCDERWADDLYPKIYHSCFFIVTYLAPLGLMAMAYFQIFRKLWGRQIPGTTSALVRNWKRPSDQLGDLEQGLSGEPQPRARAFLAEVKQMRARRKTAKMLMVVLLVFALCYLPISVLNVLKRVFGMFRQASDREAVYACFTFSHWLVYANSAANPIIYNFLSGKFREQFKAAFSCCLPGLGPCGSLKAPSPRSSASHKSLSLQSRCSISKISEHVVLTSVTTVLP
TAAR1 agonist: agonists of human TAAR1; CHO RD-HGA16 TAAR1, Fluo-8 calcium fluorescence; vehicle wells 0%, saturating PEA agonist 100%; activation, % at 3 µM; actives 0.99% (n = 360,000); AID 624467;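 active = activation above the mean activation of all test compounds in the run plus 3 SD, cut at about 38% in these data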
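Test system: RD-HGA16 (CHO) cells co-expressing Gα16 and hTAAR1 | Doses: Single dose, 3 µM | Schedule: 17-24 h seeding, 75 min 37 °C dye, 30 min RT | Evaluation: % activation from peak over basal fluorescence ratio, DMSO-to-PEA scaled | Technique: Kinetic Fluo-8 calcium fluorescence | Benchmarks: Low control DMSO, high control PEA (EC100)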
CHO parental Ca: counter-screen: ATP calcium response change in parental CHO cells; parental CHO-K1, ATP-induced calcium, Fluo-8 fluorescence; inhibition, % at 5.6 µM; actives 0.63% (n = 330,000);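 active = inhibition above that plate's mean sample inhibition plus 3 SD, cut at about 26% in these data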;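 also: 0% = ATP-challenged DMSO wells and 100% = DMSO wells without ATP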
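Measured by: calcium-sensitive Fluo-8 fluorescence / Test system: CHO parental line / Controls: ATP-challenged DMSO wells low, unchallenged DMSO wells high / Measure: % inhibition / Compound: single nominal dose of 5.6 µM per compound / Replicates: single well per compound, no replicates / Reagent: ATP as calcium-mobilizing challenge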
OX1R antag-2: antagonists of human orexin 1 receptor | O43613 | CHO/OX1R cells, Fluo-8 calcium fluorescence, orexin A | inhibition, % at 5 µM | actives 0.43% (n = 330,000) | AID 434989;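 active = inhibition above its plate's threshold, mean inhibition of all tested compounds on the plate plus 3 SD, cut at about 37% in these data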;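 also: 0% = orexin A challenge wells and 100% = SB-334867-A antagonist wells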
TAAR1 antagonist: antagonists of human TAAR1; Q96RJ0; CHO RD-HGA16 TAAR1, Fluo-8 calcium fluorescence, antagonist; inhibition, % at 3 µM; actives 1.5% (n = 360,000); AID 624466;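 active = inhibition above a per-plate cutoff, the mean inhibition of test compounds on that plate plus 3 SD, cut at about 49% in these data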;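 also: 0% = DMSO plus EC80 beta-PEA response and 100% = DMSO alone without agonist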
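Material: CHO RD-HGA16 cells bearing hTAAR1; compound dosing: one-point dosing, 3 µM nominal final; schedule: dye loading 75 min at 37 °C, then 30 min room temperature; measured by: calcium fluorescence with Fluo-8; control set: vehicle and agonist controls; replication: n of 1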
TAAR1 nonsel count: counter-screen for TAAR1 antagonists: nonselective antagonists. shares compounds with TAAR1 antagonist. counterscreen cell line, calcium fluorescence, antagonist mode. inhibition, % at 3 µM. actives 77% (n = 2,400). AID 651780; in the data active = inhibition above about 22%;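 also: CHO-Ga16 host cells stimulated with ATP at an EC80 level; 0% = agonist EC80 plus vehicle and 100% = vehicle without agonist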
TAAR1 antag conf: human TAAR1 antagonism, confirmed; shares compounds with TAAR1 antagonist; TAAR1-expressing cells, fluorescence antagonist read-out; inhibition, % at 3 µM; actives 40% (n = 2,400); AID 651785; in the data active = inhibition above about 49%;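 also: CHO-Ga16 host cells challenged with agonist PEA near its EC80; 0% = agonist at EC80 plus vehicle and 100% = vehicle with no agonist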
Ga16 nonsel ag: nonselective Ga16 agonist in TAAR1 antagonist counter-screen; Ga16-expressing cells, calcium fluorescence, agonist counterscreen; actives 18% (n = 2,400); activation, % at 3 µM; shares compounds with TAAR1 antagonist; in the data active = activation above about 12%;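 also: 0% = vehicle wells and 100% = saturating stimulus response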
TAAR1 ag counter: activates human TAAR1 in antagonist counter-screen; hTAAR1 cell line, fluorescence activation, agonist mode; activation, % at 3 µM; AID 651955; actives 2% (n = 2,400); shares compounds with TAAR1 antagonist; in the data active = activation above about 37%;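 also: CHO cells stably expressing TAAR1 with calcium dye readout; 0% = DMSO vehicle and 100% = full agonist response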
Starred values were filed as active, the others as inactive; / = no result shown. An excerpt weighted towards active compounds, which were near 4.5% of everything screened.

SMILES | GPR7 antagonist | OX1R antag-1 | TAAR1 agonist | CHO parental Ca | OX1R antag-2 | TAAR1 antagonist | TAAR1 nonsel count | TAAR1 antag conf | Ga16 nonsel ag | TAAR1 ag counter
Cn1nc(-c2ccc(NCCO)c([N+](=O)[O-])c2)c2ccccc2c1=O | -10 | 87 | -2 | -15 | -10 | 8 | / | / | / | /
CCN(CC(=O)Nc1ccc(NC(C)=O)cc1)C(=O)C1(c2ccc(Cl)cc2)CCC1 | / | / | 5 | / | / | 11 | / | / | / | /
COc1ccc(NC(=O)Nc2ccc3oc(C)nc3c2)cc1 | 8 | 16 | 4 | -15 | -19 | 7 | / | / | / | /
O=C(N/N=C/c1ccccc1F)c1cccc(NC(=O)c2ccccc2Cl)c1 | 2 | 6 | 18 | -22 | -30 | 59* | 29* | 53* | 10 | 11
O=C1NC[C@@H](CCCCN2C[C@H](Cc3ccccc3)N(CCc3ccc(O)cc3)C(=O)C2=O)N(Cc2ccccc2)C1=O | / | / | 2 | / | / | -20 | / | / | / | /
O=C(Nc1nc2c(s1)CCc1ccccc1-2)c1cccs1 | -10 | 34 | -6 | -20 | -48 | -11 | / | / | / | /
CC(=O)Nc1sc(N/N=C/c2ccc(C)cc2)nc1-c1ccc(C)cc1 | -8 | 5 | 2 | -9 | -39 | 53* | 4 | 11 | 4 | 10
CC1(c2nnc(-c3ccc(Cl)cc3)o2)CC(c2c(Cl)cccc2Cl)=NO1 (stereo not drawn) | / | 28 | 15 | -40 | -22 | 56* | 23* | 32 | 7 | 8
OCCC(N1CCOCC1)C(O)(c1ccccc1)c1ccccc1 (stereo not drawn) | / | / | 2 | / | / | -9 | / | / | / | /
CCOC(=O)c1ccc(Nc2cc(C)nc(-c3ccccc3O)n2)cc1 | 5 | 21 | 2 | -19 | -34 | 53* | 26* | 40 | 6 | 5
CCCCN1C(=O)c2ccc(C(=O)Nc3ccc(C)c(S(=O)(=O)N(C)C)c3)cc2C1=O | 3 | 19 | 12 | -6 | 1 | 68* | 50* | 54* | 13* | 9
CN(c1ccccc1)S(=O)(=O)c1cccc(NC(=O)c2ccncc2)c1 | -6 | 4 | 5 | 11 | -2 | 16 | / | / | / | /
O=C(NCCn1cc(SCc2ccc(F)cc2)c2ccccc21)c1c(F)cccc1F | 3 | 11 | 1 | 42* | 8 | 74* | 31* | 48 | 6 | 6
O=C(NCCCN1CCOCC1)c1sc2cc(Cl)ccc2c1Cl | 0 | 9 | 7 | -1 | -35 | 7 | / | / | / | /
CN(C)CCN(C)Cc1ccccc1Sc1cccc2ccccc12 | 16 | 17 | 22 | -13 | -9 | 7 | / | / | / | /
O=C(NCCN1CCOCC1)c1cc2cc(Br)ccc2oc1=O | -6 | 22 | 0 | 4 | 7 | 10 | / | / | / | /
CCOC(=O)c1nn(-c2ccccc2)c(C#N)c1N | -13 | 17 | 6 | -4 | -11 | 9 | / | / | / | /
O=C(CSc1nnnn1C1CCCC1)NCCc1ccccc1 | -10 | 8 | 27 | 3 | -18 | 55* | 10 | 73* | 0 | 52*
Cc1nc(-c2cccc(NC(=O)COc3ccc(Cl)cc3)c2)cs1 | -21 | / | 0 | / | / | 55* | 30* | 43 | 5 | 0
CC[n+]1c(/C=C2\Sc3ccccc3N2C)ccc2cccc(C)c21 | 1 | / | 29 | / | / | 40 | / | / | / | /
COc1ccc(-c2ccc(NS(=O)(=O)c3cc([N+](=O)[O-])c(C)c([N+](=O)[O-])c3)cc2)nn1 | -15 | 14 | -1 | -26 | -27 | -21 | / | / | / | /
OC[C@@H]1CN(Cc2cccc(C(F)(F)F)c2)C[C@H](n2cnc3c(NCc4ccco4)ncnc32)O1 | / | / | 17 | / | / | 74* | 23* | 39 | 11 | 11
Cc1ccccc1CN1CC2=C(CCN(Cc3ccccc3)C2=O)N2CCN=C12 | / | / | 24 | / | / | -43 | / | / | / | /
C(=N/Nc1nc(-c2ccccc2)cc(-c2ccccc2)n1)/c1cccnc1 | -11 | 47 | 11 | -18 | -26 | 65* | 31* | 53* | 4 | 3
CN(C1CCCCC1)S(=O)(=O)c1ccc(S(=O)(=O)N(CC(=O)Nc2ccccc2)C2CC2)cc1 | -2 | 14 | 5 | -20 | -7 | 58* | 26* | 41 | 9 | 10
SMILES | GPR7 antagonist | OX1R antag-1 | TAAR1 agonist | CHO parental Ca | OX1R antag-2 | TAAR1 antagonist | TAAR1 nonsel count | TAAR1 antag conf | Ga16 nonsel ag | TAAR1 ag counter
COc1cccc(-c2ccc3c(c2)[C@@H]2C[C@H]4[C@@H](CN2CC3)[C@H](C)ON4C)c1 | / | / | 0 | / | / | 0 | / | / | / | /
COc1cccc2cc(-c3nc4ccccc4[nH]3)c(=O)oc12 | -13 | 32 | 8 | -2 | -14 | 14 | / | / | / | /
COC(=O)c1cc2c(c3c4cc(F)ccc4n(S(=O)(=O)c4ccccc4)c13)C(=O)N(Cc1ccco1)C2 | / | / | 1 | / | / | -8 | / | / | / | /
COC(=O)N/N=C/c1ccccc1OCc1ccccc1 | -7 | 17 | -1 | -5 | -16 | 14 | / | / | / | /
CCO[C@@H]1OC(C(=O)NCc2nc3ccccc3[nH]2)=C[C@H](c2csc3ccccc23)[C@H]1CCCO | -11 | 25 | 19 | -36 | -21 | 53* | 30* | 35 | 5 | 5
COc1ccc(NC(=O)CN(C)C(=O)c2cc(-c3ccc(Cl)cc3)nc3ccccc23)cc1 | / | 21 | 8 | -20 | -23 | 67* | 30* | 42 | 9 | 6
Fc1ccc2cnc(-c3ccccc3)c(-c3ccc(C(F)(F)F)cc3)c2c1 | / | -1 | 0 | -40 | -14 | 63* | 9 | 37 | 4 | -1
CCOC(=O)c1ccc(NC(=O)[C@@H]2CCC(=O)N2C2OC(=O)c3c2ccc(OC)c3OC)cc1 (stereo partly drawn) | / | / | 2 | / | / | -13 | / | / | / | /
COc1ccc(CCNC(=O)c2ccccc2NC(=O)C2=C(C)OCCS2)cc1OC | -14 | 41 | 15 | -22 | -12 | 70* | 30* | 51* | 10 | 15
CC1(O)C(=O)C2(C)C=CC1C1C(=O)N(c3ccccc3)C(=O)C12 (stereo not drawn) | / | / | 1 | / | / | -6 | / | / | / | /
COc1ccc(CNC(=O)c2ccc(-n3ccnc3)c3ccoc23)cc1OC | / | / | 2 | / | / | -3 | / | / | / | /
O=[N+]([O-])c1ccc(SNc2ccccc2)c([N+](=O)[O-])c1 | / | / | 4 | / | / | 31 | / | / | / | /
